Experimental data: ChEMBL document CHEMBL2146443, “Cytotoxicity and DNA binding property of phenanthrene imidazole with polyglycol side chains” (Bioorg Med Chem Lett, 2012)
Calls of active or inactive are those of the source. No cut-off for these calls is given here.

Tests used:
Nucleic Acid [1] = assay: Binding affinity to calf thymus DNA at 4 x 10^-5 M at pH 7.5 by UV-Vis spectrophotometry; type: nucleic-acid assay; conditions: Bos taurus
In short: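 UV–vis titration: compound at 4.0 × 10^-5 M with Ct-DNA added (0–400 μM) in 1 mM phosphate buffer pH 7.5, 20 mM NaCl, 5% DMSO (v/v), 25 °C. Absorbance read over 300–400 nm to avoid DNA interference; binding constants fitted at maximum absorption band.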

HL-60 = assay: Antiproliferative activity against human HL60 cells by MTT assay; type: functional, cell-based
BGC-823 = assay: Antiproliferative activity against human BGC823 cells by MTT assay; type: functional, cell-based
Nucleic Acid [2] = assay: Binding affinity to calf thymus DNA at 2 x 10^-5 M at pH 7.5 by circular dichroism; type: nucleic-acid assay; conditions: Bos taurus
In short: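 Circular dichroism of Ct-DNA (6.0 × 10^-5 M) alone and with compound (2.0 × 10^-5 M), in 10 mM phosphate buffer pH 7.5 with 20 mM NaCl and 5% DMSO, 25 °C.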

Nucleic Acid [3] = assay: Binding affinity to calf thymus DNA at 4 x 10^-5 M at pH 7.5 by fluorescence spectrophotometry; type: nucleic-acid assay; conditions: Bos taurus
In short: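 Emission quenching: compound at 4.0 × 10^-5 M, excitation 320 nm, 5.0 nm slits, titrated with Ct-DNA 0–400 μM in 1 mM phosphate buffer pH 7.5, 20 mM NaCl, 5% DMSO, 25 °C. F/F0 plotted against DNA concentration; Stern-Volmer constants derived.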

Nucleic Acid [4] = assay: Binding affinity to calf thymus DNA assessed as change in melting temperature at 5 x 10^-6 M at pH 7.5 relative to control; type: nucleic-acid assay; conditions: Bos taurus
KB = assay: Antiproliferative activity against human KB cells by MTT assay; type: functional, cell-based
Bel-7402 = assay: Antiproliferative activity against human Bel7402 cells by MTT assay; type: functional, cell-based
[5] = Solubility in phosphate buffer at pH 7.5; type: physicochemical

| Structure (SMILES) | K (Nucleic Acid [1]) [×10⁶ /M] | IC50 (HL-60) [µM] | IC50 (BGC-823) [µM] | Activity (Nucleic Acid [2]) | Activity (Nucleic Acid [3]) | ΔTm (Nucleic Acid [4]) [°C] | IC50 (KB) [µM] | IC50 (Bel-7402) [µM] | solubility [5] |
| --- | --- | --- | --- | --- | --- | --- | --- | --- | --- |
| Cn1c(-c2ccc(OCCOCCO)cc2)[n+](C)c2c3ccccc3c3ccccc3c21 | 1.51 | 12.1 | 9.35 | Active | Active | 4.2 | 11 | 10.7 | – |
| Cn1c(-c2ccc(OCCO)cc2)[n+](C)c2c3ccccc3c3ccccc3c21 | 1.68 | 24.8 | 10.7 | Active | Active | 4.8 | 14.5 | 14.1 | – |
| Cn1c(-c2ccc(OCCOCCOCCO)cc2)[n+](C)c2c3ccccc3c3ccccc3c21 | 0.709 | 15.6 | 7.01 | Active | Active | 4 | 9.12 | 10.6 | – |

The remaining compounds from weak to strong by IC50 (HL-60), led by results:

| K (Nucleic Acid [1]) [×10⁶ /M] | IC50 (HL-60) [µM] | IC50 (BGC-823) [µM] | Activity (Nucleic Acid [2]) | Activity (Nucleic Acid [3]) | ΔTm (Nucleic Acid [4]) [°C] | IC50 (KB) [µM] | IC50 (Bel-7402) [µM] | solubility [5] | Structure (SMILES) |
| --- | --- | --- | --- | --- | --- | --- | --- | --- | --- |
| – | 11.9 | 24.2 | – | – | – | 44.6 | 27.9 | Insoluble | OCCOCCOCCOc1ccc(-c2nc3c4ccccc4c4ccccc4c3[nH]2)cc1 |
| – | 11.3 | 6.36 | – | – | – | 7.03 | 4.65 | Insoluble | OCCOc1ccc(-c2nc3c4ccccc4c4ccccc4c3[nH]2)cc1 |
| – | 8.14 | 22.5 | – | – | – | 30.7 | 18.1 | Insoluble | OCCOCCOc1ccc(-c2nc3c4ccccc4c4ccccc4c3[nH]2)cc1 |
